Assay results from different studies.
Each line is one published result; the experiments were not run side by side.
Target: Calcium/calmodulin-dependent protein kinase kinase 1 (CAMKK1, Homo sapiens, UniProt Q8N5S9)

Structure (SMILES) | effect on | mode | technique | concentration | endpoint | result
Cn1c2c(Cl)c(Cl)ccc2c2cn[nH]c(=O)c21 | thermal stability |  | DSF | 10 µM | ΔTm | 0.5 °C
Cc1ccc(C(=O)Nc2ccc(CN3CCN(C)CC3)c(C(F)(F)F)c2)cc1C#Cc1cnc2cccnn12 | enzyme activity | inhibitor |  | 23.5 nM | remaining activity | 85%
Cc1ccc(C(=O)NCc2ccsc2)cc1C#Cc1cn(C(C)C)c2ncnc(N)c12 | enzyme activity | inhibitor |  | 1 µM | activity vs control | 84%
O=c1nc(-c2ccccn2)sc2ccccc12 | binding |  | competition with immobilised ligand | 1 µM | remaining binding | 96%
O=C1Nc2ccc(Cl)cc2C1=Cc1cc(Cl)c(O)c(Cl)c1 | cell-free assay |  |  | 0.5 µM | remaining signal | 52.5%
Cc1sc(C(=O)NC2COC2)cc1-n1cc(NC(=O)Nc2c(F)cccc2Cl)cn1 | enzyme activity | inhibitor |  | 10 µM | remaining activity | 121%
Cn1c2c(c3ccc(Cl)c(Cl)c31)C(C#N)C1(CCN(C(=O)OC(C)(C)C)CC1)NC2=O (racemic) | thermal stability |  | DSF | 10 µM | ΔTm | -0.1 °C
Oc1ccc(-c2nc(-c3ccncc3)c(-c3ccc(F)cc3)[nH]2)cc1 | cell-free assay |  |  | 0.5 µM | remaining signal | 123%
Nc1ncnc2occ(-c3ccc(NC(=O)Nc4cc(C(F)(F)F)ccc4F)cc3)c12 | cell-free assay | inhibitor |  | 20 µM | remaining signal | 28%
CCCCNc1ncc2c(-c3ccc(F)cc3)nn(C[C@H]3CC[C@H](N)CC3)c2n1 | target engagement in cells | inhibitor | chemoproteomics | 20 mM | inhibition | 20.6%
CC(C)(O)[C@H]1CC[C@H](Nc2ccc3ncc(-c4cccc(C(F)(F)F)c4)n3n2)CC1 | enzyme activity | inhibitor |  | 1 µM | remaining activity | 91.8%
CC1=C(C#N)C(c2ccc3c(c2)c(NC(=O)c2ccccc2C)nn3C)C(C#N)=C(C)N1 | cell-free assay |  | competition with immobilised ligand | 1 µM | remaining binding | 100%
Nc1nc(Nc2ccc(S(N)(=O)=O)cc2)nn1C(=O)c1c(F)cccc1F | cell-free assay |  |  | 0.5 µM | remaining signal | 86.4%
COc1ccc2c(c1)O[C@H](c1ccc(OC)c(OC)c1)C[C@@H]2NC(=O)C1(c2ccc3c(c2)OC(F)(F)O3)CC1 | cell-free assay |  | competition with immobilised ligand | 1 µM | remaining binding | 100%
O=C(Nc1cnn(-c2csc(C(=O)NC3COC3)c2)c1)Nc1c(F)cccc1Cl | enzyme activity | inhibitor |  | 5 µM | remaining activity | 93.7%
Cc1nc(N2CC[C@@H](O)C2)ncc1-c1cc(C(F)(F)F)cc2[nH]ncc12 | binding |  | competition with immobilised ligand | 1 µM | remaining binding | 100%
Cn1c2c(c3ccc(Cl)c(Cl)c31)C(C#N)C(C)(C)NC2=O (stereo not shown) | thermal stability |  | DSF | 10 µM | ΔTm | 2.6 °C
Cc1c(NC(=O)c2cc(C(N)=O)nc3cc(F)ccc23)c(C(F)(F)F)nn1Cc1ccc(C#N)cc1 | cell-free assay |  | competition with immobilised ligand | 1 µM | remaining binding | 97%
CN(c1ncccc1CNc1nc(Nc2ccc3c(c2)CC(=O)N3)ncc1C(F)(F)F)S(C)(=O)=O | enzyme activity | inhibitor |  | 1 µM | inhibition | 46%
